# From ChEMBL document CHEMBL4130528, “Serotonin Analogues as Inhibitors of Breast Cancer Cell Growth” (ACS Med Chem Lett, 2017)
# How the values were obtained:
# [1] = tested on: MCF7; test: Cytotoxicity against human MCF7 cells assessed as reduction in cell viability by cell titer 96 aqueous one solution based assay; type: functional
# Summary of the method: (§1)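 MDA-MB-231 and MCF-7 breast cancer cells were treated with increasing concentrations of compound. Viability was read by MTS assay, and IC50 values were derived from the concentration–response data.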
# [2] = tested on: MDA-MB-231; test: Cytotoxicity against human MDA-MB-231 cells assessed as reduction in cell viability by cell titer 96 aqueous one solution based assay; type: functional; summary of the method: as §1
SMILES,IC50 [1],IC50 [2]
CCCCCCCCCCCOc1ccc2[nH]cc(CCN)c2c1,6.1 µM,4.4 µM
CCCCCCCCCCOc1ccc2[nH]cc(CCN)c2c1,9 µM,4.4 µM
CCCCCCCCCCCCCCCCOc1ccc2[nH]cc(CCN)c2c1,13 µM,7.5 µM
CCCCCCCCCCCCCCOc1ccc2[nH]cc(CCN)c2c1,8.4 µM,4.8 µM
CCCCC(CC)COc1ccc2[nH]cc(CCN)c2c1 (stereo not drawn),15 µM,8.2 µM
CCCCCCCCCOc1cccc2c(CCN)c[nH]c12,15 µM,8 µM
NCCc1c[nH]c2ccc(OCc3cccc(COc4ccc5[nH]cc(CCN)c5c4)c3)cc12,22 µM,18 µM
NCCc1c[nH]c2ccc(OCCCCCCCCCBr)cc12,17 µM,10 µM
CCCCOc1ccc2[nH]cc(CCN)c2c1,45 µM,48 µM
